Assay results gathered from unrelated publications.
Lines come from different studies, so protocols differ.
FLT3 K663Q: Receptor-type tyrosine-protein kinase FLT3 (FLT3, Homo sapiens, UniProt P36888, K663Q)
FLT3 autoinhibited: Receptor-type tyrosine-protein kinase FLT3, autoinhibited (FLT3, Homo sapiens, UniProt P36888)
FLT3 ITD: Receptor-type tyrosine-protein kinase FLT3 (FLT3, Homo sapiens, UniProt P36888, ITD)
FLT3: Receptor-type tyrosine-protein kinase FLT3 (FLT3, Homo sapiens, UniProt P36888)
FLT3 D835H: Receptor-type tyrosine-protein kinase FLT3 (FLT3, Homo sapiens, UniProt P36888, D835H)
FLT3 R834Q: Receptor-type tyrosine-protein kinase FLT3 (FLT3, Homo sapiens, UniProt P36888, R834Q)
FLT3 D835V: Receptor-type tyrosine-protein kinase FLT3 (FLT3, Homo sapiens, UniProt P36888, D835V)
FLT3 N841I: Receptor-type tyrosine-protein kinase FLT3 (FLT3, Homo sapiens, UniProt P36888, N841I)
FLT3 D835Y: Receptor-type tyrosine-protein kinase FLT3 (FLT3, Homo sapiens, UniProt P36888, D835Y)

For O=C1CCc2cc(Nc3cc(OC4CCOCC4)c([N+](=O)[O-])cc3Cl)ccc2N1, the remaining binding was 78% (Receptor-type tyrosine-protein kinase FLT3 (FLT3, Homo sapiens, UniProt P36888, D835V/ITD); cell-free assay; competition with immobilised ligand; 1 µM).
c1cncc(-c2cccc(Nc3nccc(NC4CCCCC4)n3)c2)c1 gave a remaining binding of 1.1% (FLT3 K663Q; binding; competition with immobilised ligand; 10 µM).
The remaining binding of CC1CCCN1c1nccc(-c2cnn3ncccc23)n1 (centres unmarked) is reported as 100% (FLT3 autoinhibited; binding; 1 µM).
With CNCc1ccccc1-c1csc([C@H](C)Nc2nc(C)nc3cc(OC)c(OC)cc23)c1 the remaining binding was 99% (FLT3 ITD; cell-free assay; competition with immobilised ligand; 1 µM).
With O=C(c1ccc(Nc2nccc(-c3cc4ccccc4s3)n2)cc1)N1CCC(N2CCCC2)CC1 the remaining binding was 44% (FLT3; binding; competition with immobilised ligand; 1 µM).
CCN1CCN(Cc2ccc(C(=O)Nc3ccc(C)c(Oc4ccc5c(c4)CC(=O)N5)c3)cc2C(F)(F)F)CC1 has a remaining binding of 100% (FLT3 D835H; binding; competition with immobilised ligand; 1 µM).
COc1cnc(Nc2cccc(S(N)(=O)=O)c2)nc1N1CCN(c2ccccc2)CC1 has a remaining binding of 54% (FLT3 R834Q; binding; competition with immobilised ligand; 1 µM).
O=C(NCCCN1CCOCC1)c1ccc(Nc2nccc(-c3cc4ccccc4s3)n2)cc1 gave a remaining binding of 3.4% (FLT3 D835V; binding; competition with immobilised ligand; 1 µM).
With CO[C@@H](C)c1c(Nc2ccc([C@H](N(C)C(=O)C3CCS(=O)(=O)CC3)C(F)(F)F)cc2)cnc2cc(Cl)nn12 the remaining binding was 100% (FLT3 K663Q; cell-free assay; competition with immobilised ligand; 1 µM).
With COc1cnc(Nc2cccc(S(N)(=O)=O)c2)nc1N1CCN(c2ccccc2)C(=O)C1 the remaining binding was 100% (FLT3 autoinhibited; binding; competition with immobilised ligand; 1 µM).
CN(CCCC(F)(F)F)c1nccc(-c2cnn3ncccc23)n1 gave a remaining binding of 84% (FLT3 D835V; binding; 1 µM).
CN1CCN(c2ccc(Nc3nccc(-c4cccc([N+](=O)[O-])c4)n3)cc2C(F)(F)F)CC1 has a remaining binding of 0.05% (FLT3 N841I; binding; 10 µM).
O=C(c1ccc(Nc2ncc(Cl)c(-c3ccc(Cl)s3)n2)cc1)N1CCC(N2CCCC2)CC1 has a remaining binding of 1.9% (FLT3 D835V; binding; competition with immobilised ligand; 1 µM).
C[C@@H]1CCN(c2nccc(-c3cnn4ncccc34)n2)C1 has a remaining binding of 100% (FLT3 D835Y; binding; 1 µM).
For O=C(NCCCN1CCOCC1)c1ccc(Nc2ncc(Cl)c(-c3ccc(Cl)s3)n2)cc1, the remaining binding was 7.7% (FLT3; binding; competition with immobilised ligand; 1 µM).
For COc1ccnn2ncc(-c3ccnc(N(C)C)n3)c12, the remaining binding was 78% (FLT3 autoinhibited; binding; 1 µM).
The remaining binding of O=C(NCC1CCOCC1)c1n[nH]cc1NC(=O)c1c(F)cccc1F is reported as 100% (FLT3 D835V; binding; competition with immobilised ligand; 1 µM).
The remaining binding of Cc1cnc(Nc2ccc(C(=O)N3CCC(N4CCCC4)CC3)cc2)nc1-c1cc2ccccc2s1 is reported as 6.6% (FLT3 ITD; binding; competition with immobilised ligand; 1 µM).
With C=CC(=O)N1CCC(C(=O)NCC(=O)N2CCN(c3nc(-c4cnc(N)nc4C(F)F)nc(N4CCOCC4)n3)CC2)CC1 the remaining binding was 91% (FLT3; binding; competition with immobilised ligand; 1 µM).
The remaining binding of O=C(c1ccc(Nc2ncc(Cl)c(-c3cc4ccccc4s3)n2)cc1)N1CCC(N2CCCC2)CC1 is reported as 3.7% (FLT3 D835Y; binding; competition with immobilised ligand; 1 µM).
The remaining binding of O=C(Nc1c[nH]nc1C(=O)NC1CCNCC1)c1cc(F)cc(F)c1 is reported as 94% (FLT3 R834Q; binding; competition with immobilised ligand; 1 µM).
Cc1cnn2ncc(-c3ccnc(N(C)C)n3)c2c1 gave a remaining binding of 100% (FLT3 N841I; binding; 1 µM).
CS(=O)(=O)N1CCCC(NC(=O)[C@H](CCC2CCCCC2)NC(=O)c2ccc(CNC(=O)c3cnc4ccccn34)cc2)C1 (some centres unmarked) gave a remaining binding of 93% (FLT3 autoinhibited; cell-free assay; competition with immobilised ligand; 0.1 µM).
For N[C@@H]1CCN(c2nccc(-c3cnn4ncccc34)n2)C1, the remaining binding was 79% (FLT3 N841I; binding; 1 µM).
For CS(=O)(=O)c1cc(C2(NC(=O)c3cncc4c3cnn4-c3ccc(F)cc3)CC2)ccn1, the remaining binding was 100% (FLT3 D835V; cell-free assay; competition with immobilised ligand; 1 µM).
For CN(C)c1nccc(-c2cnc3ncccn23)n1, the remaining binding was 100% (FLT3; binding; 1 µM).
The remaining binding of C[C@@H]1CN(c2cc(-c3nn(C)c4ccc(OC5(C)CC5)cc34)ncn2)C[C@H](C)O1 is reported as 77% (FLT3 autoinhibited; cell-free assay; competition with immobilised ligand; 1 µM).
Nc1ncc2c(n1)-c1c([nH]c3ccc(C#CC4CC4)cc13)CCCC2 has a remaining binding of 89% (FLT3 D835Y; binding; competition with immobilised ligand; 1 µM).
For C[C@@H](c1ccc(-n2cnc3c(N)ncnc32)cc1)N1CCc2nn(C)c(Cc3ccccc3)c2C1=O, the remaining binding was 100% (FLT3 D835Y; binding; competition with immobilised ligand; 0.1 µM).
With CO[C@H]1CC[C@H](CNc2ccc(S(=O)(=O)NC(=O)c3ccc(N4CCN(CC5=C(c6ccc(Cl)cc6)CC(C)(C)CC5)CC4)cc3Oc3cnc4[nH]ccc4c3)cc2[N+](=O)[O-])CC1 the remaining binding was 100% (FLT3; cell-free assay; competition with immobilised ligand; 1 µM).
For CNC(=O)[C@@H]1CC[C@@H](n2c(-c3ccc4cnccc4c3)nc3ccc(C(=O)NCc4cccc(C(N)=O)c4)cc32)C1, the remaining binding was 100% (FLT3 R834Q; binding; competition with immobilised ligand; 1 µM).
For CN(C)c1nccc(-c2cnn3ncccc23)n1, the remaining binding was 100% (FLT3 D835H; binding; 1 µM).
CN1CCN(c2ccc(Nc3nccc(-c4ccccc4)n3)cc2C(F)(F)F)CC1 gave a remaining binding of 0% (FLT3 D835V; binding; 10 µM).
The remaining binding of Cc1noc([C@H]2C[C@@H](c3ccc(C(F)(F)F)cc3)CN(C(=O)N3CCS(=O)(=O)C3)C2)n1 is reported as 100% (FLT3 D835H; cell-free assay; competition with immobilised ligand; 1 µM).
With COc1ncc2cc3ccccc3nc2c1C#N the remaining binding was 100% (FLT3 D835V; cell-free assay; competition with immobilised ligand; 5 µM).
